Experimental findings from ChEMBL document CHEMBL4350961, “Discovery of Pyrrolo[3,2- d]pyrimidin-4-one Derivatives as a New Class of Potent and Cell-Active Inhibitors of P300/CBP-Associated Factor Bromodomain” (J Med Chem, 2019) are described below.

Activity calls are given as the source filed them. The rule behind the calls is not given here.

For series [1], the target named is Serine/threonine-protein kinase 17A (Homo sapiens) (UniProt Q9UEE5). In words: Inhibition of recombinant full-length human DRAK1 at 10 uM using KKLNRTLSFAEPG as substrate measured after 40 mins in presence of [gamma33P]ATP by scintillation counting method.
Series [2] deals with 5'-AMP-activated protein kinase catalytic subunit alpha-2 (Homo sapiens) (UniProt P54646). Kind of series: Inhibition of recombinant full-length human AMPKalpha2 at 10 uM using AMARAASAAALARRR as substrate measured after 40 mins in presence of [gamma33P]ATP by scintillation counting method.
Series [3] concerns the target Tau-tubulin kinase 2 (Homo sapiens) (UniProt Q6IQ55). In words: Inhibition of human TTBK2 (1 to 331 residues) using Casein as substrate measured after 40 mins in presence of [gamma33P]ATP by scintillation counting method.
For series [4], the system named is Tyrosine-protein kinase BTK (Homo sapiens), Q06187 [R28H]. Kind of series: Inhibition of full-length recombinant human BTK R28H mutant at 10 uM using LSNLYHQGKFLQTFCGSPLYRRR as substrate measured after 40 mins in presence of [gamma33P]ATP by scintillation counting method. In short, it runs like this:
(§1)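 Kinase panel of 422 kinases screened by Eurofins KinaseProfiler at a single test-compound concentration of 10 µM.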

For series [5], the target named is Bromodomain-containing protein 9 (Homo sapiens) (UniProt Q9H8M2). In words: Binding affinity to human N-terminal His-tagged BRD9 assessed as change in melting temperature at 10 uM by SYPRO orange dye-based fluorescence assay. In short, it runs like this: (§2)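 Thermal shift with His-tagged human bromodomain at 2 μM final in 10 mM HEPES pH 7.5, 500 mM NaCl. Compound at 10 μM final with 0.1% DMSO; SYPRO Orange at 1:1000. Equilibrated 3 min at 25 °C, then heated from 25 to 95 °C at 1 °C/min. Melting temperature shift taken from fluorescence; at least duplicate.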

Series [6] concerns the target AP2-associated protein kinase 1 (Homo sapiens) (UniProt Q2M2I8). Kind of series: Inhibition of human AAK1 at 10 uM using peptide substrate measured after 120 mins in presence of [gamma33P]ATP by scintillation counting method. In outline:
as §1

The species entered for series [7] is Homo sapiens. Kind of series: Inhibition of recombinant human Mer H628Q/R794A mutant (557 to 882 residues) at 10 uM using GGMEDIYFEFMGGKKK as substrate measured after 40 mins in presence of [gamma33P]ATP by scintillation counting method.
For series [8], the target named is Transcription intermediary factor 1-alpha (Homo sapiens) (UniProt O15164). In words: Binding affinity to human N-terminal His-tagged TRIM24 assessed as change in melting temperature at 10 uM by SYPRO orange dye-based fluorescence assay. In short, it runs like this:
as §2

The subject of series [9] is Angiopoietin-1 receptor (Homo sapiens), Q02763 [Q939H,Q940H,R849W]. Kind of series: Inhibition of human Tie2 Q939H/Q940H/R849W mutant (771 to end residues) using EFPIYDFLPAKKK as substrate measured after 40 mins in presence of [gamma33P]ATP by scintillation counting method.
Series [10] addresses Mitogen-activated protein kinase kinase kinase kinase 4 (Homo sapiens) (UniProt O95819). Kind of series: Inhibition of recombinant human MAP4K4 (1 to 328 residues) at 10 uM using RLGRDKYKTLRQIRQ as substrate measured after 40 mins in presence of [gamma33P]ATP by scintillation counting method.
The target in series [11] is Casein kinase II subunit alpha' (CK2alpha2, Homo sapiens) (UniProt P19784). Kind of series: Inhibition of recombinant full length human CK2alpha2 at 10 uM using RRRDDDSDDD as substrate measured after 40 mins in presence of [gamma33P]ATP by scintillation counting method.
Series [12] deals with Serine/threonine-protein kinase Chk1 (Homo sapiens) (UniProt O14757). Kind of series: Inhibition of recombinant full length human CHK1 at 10 uM using KKKVSRSGLYRSPSMPENLNRPR as substrate measured after 40 mins in presence of [gamma33P]ATP by scintillation counting method.
The target of series [13] is Serine/threonine-protein kinase PAK 6 (Homo sapiens) (UniProt Q9NQU5). Kind of series: Inhibition of recombinant human PAK6 (382 to end residues) at 10 uM using RRRLSFAEPG as substrate measured after 40 mins in presence of [gamma33P]ATP by scintillation counting method.
The subject of series [14] is Fibroblast growth factor receptor 1 (Homo sapiens), P11362 [V561M]. Kind of series: Inhibition of recombinant human FGFR1 V561M mutant (456 to 765 residues) at 10 uM using GGEEEEYFELVKKKK as substrate measured after 40 mins in presence of [gamma33P]ATP by scintillation counting method.
For series [15], the target named is Tyrosine-protein kinase Lyn (Mus musculus) (UniProt P25911). In words: Inhibition of mouse Lyn at 10 uM.
Series [16] concerns the target Insulin receptor (Homo sapiens) (UniProt P06213). Kind of series: Inhibition of recombinant human IR (1005 to 1310 residues) at 10 uM using KKSRGDYMTMQIG as substrate measured after 40 mins in presence of [gamma33P]ATP by scintillation counting method.
Series [17] in a line: AUC (0 to infinity) in Sprague-Dawley rat at 10 mg/kg, po administered via gavage by LC-MS/MS analysis. The class given is ADME, organism-based. Further details: dose 10 mg/kg, route oral, time infinity. Conditions: in vivo. In outline:
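Serial jugular blood samples taken at designated times and spun to plasma at 4 ℃. Plasma mixed with acetonitrile holding internal standard, then LC-MS/MS. Parameters from noncompartmental fitting.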

The species named for series [18] is Homo sapiens. In words: Inhibition of recombinant full-length human ATRIP/ATR M211T mutant at 10 uM using GST-cMyc-p53 as substrate measured after 40 mins by fluorescence assay.
The species entered for another series is Mus musculus. In words: Inhibition of recombinant full-length mouse PI3K p110beta/p85alpha R123L mutant at 10 uM using phosphatidylinositol-4, 5-bisphosphate as substrate measured after 40 mins by HTRF assay. A general note: In TR-FRET formats the signal depends on donor and acceptor labels being close together.
In series [19] the target is Serine/threonine-protein kinase Nek7 (Homo sapiens) (UniProt Q8TDX7). In words: Inhibition of recombinant human NEK7 (2 to end residues) at 10 uM using FLAKSFGSPNRAYKK as substrate measured after 40 mins in presence of [gamma33P]ATP by scintillation counting method.
For series [20], the target named is CDK6/cyclin D3 (Homo sapiens) (UniProt P30281+Q00534). In words: Inhibition of recombinant full-length human CDK6/cyclin D3 at 10 uM using histone H1 as substrate measured after 40 mins in presence of [gamma33P]ATP by scintillation counting method. The class given is protein-complex assay.
The nature of series [21]: Tmax in Sprague-Dawley rat at 10 mg/kg, po administered via gavage by LC-MS/MS analysis. The class given is ADME, organism-based. Conditions: in vivo.
Series [22] has as its target Ephrin type-A receptor 5 (Homo sapiens) (UniProt P54756). Kind of series: Inhibition of recombinant human EphA5 (655 to 956 residues) at 10 uM using poly(Glu, Tyr) 4:1 as substrate measured after 40 mins in presence of [gamma33P]ATP by scintillation counting method.
In series [23] the target is Beta-adrenergic receptor kinase 1 (Homo sapiens) (UniProt P25098). In words: Inhibition of recombinant full-length human GRK2 at 10 uM using casein as substrate measured after 40 mins in presence of [gamma33P]ATP by scintillation counting method.

Chain of Tyrosine-protein kinase Lyn (Mus musculus) (P25911 whole entry, the tested form may be a part): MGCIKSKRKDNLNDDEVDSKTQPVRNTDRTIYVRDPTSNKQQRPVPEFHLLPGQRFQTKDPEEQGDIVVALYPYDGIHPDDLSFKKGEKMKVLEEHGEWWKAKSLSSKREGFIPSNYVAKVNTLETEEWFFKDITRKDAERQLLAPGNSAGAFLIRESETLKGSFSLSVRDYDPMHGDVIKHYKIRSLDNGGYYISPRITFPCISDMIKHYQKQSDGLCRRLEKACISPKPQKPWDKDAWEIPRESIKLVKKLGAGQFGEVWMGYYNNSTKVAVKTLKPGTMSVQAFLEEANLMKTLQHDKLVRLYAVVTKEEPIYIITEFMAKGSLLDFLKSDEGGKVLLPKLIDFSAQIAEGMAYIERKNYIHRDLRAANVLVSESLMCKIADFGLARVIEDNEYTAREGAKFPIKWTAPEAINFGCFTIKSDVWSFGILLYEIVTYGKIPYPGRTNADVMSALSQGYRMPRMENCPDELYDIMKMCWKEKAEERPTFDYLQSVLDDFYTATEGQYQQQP
Chain of Bromodomain-containing protein 9 (Homo sapiens) (Q9H8M2 whole entry): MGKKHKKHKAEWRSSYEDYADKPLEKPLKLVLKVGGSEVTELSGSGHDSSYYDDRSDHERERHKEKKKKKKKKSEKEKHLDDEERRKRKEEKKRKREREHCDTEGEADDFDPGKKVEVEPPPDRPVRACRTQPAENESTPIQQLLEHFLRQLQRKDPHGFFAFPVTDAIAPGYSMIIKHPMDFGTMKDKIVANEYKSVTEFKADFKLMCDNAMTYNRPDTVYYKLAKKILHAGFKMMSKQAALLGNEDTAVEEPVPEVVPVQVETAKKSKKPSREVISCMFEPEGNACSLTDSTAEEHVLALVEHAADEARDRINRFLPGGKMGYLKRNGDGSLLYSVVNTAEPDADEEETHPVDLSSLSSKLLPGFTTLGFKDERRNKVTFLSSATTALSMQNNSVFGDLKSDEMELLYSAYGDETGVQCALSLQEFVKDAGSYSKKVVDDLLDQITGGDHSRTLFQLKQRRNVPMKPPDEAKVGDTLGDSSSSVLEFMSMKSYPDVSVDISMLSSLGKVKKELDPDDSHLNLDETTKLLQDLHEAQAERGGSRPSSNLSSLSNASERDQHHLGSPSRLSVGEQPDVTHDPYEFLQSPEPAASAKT
Chain of Tau-tubulin kinase 2 (Homo sapiens) (Q6IQ55 whole entry, the tested form may be a part): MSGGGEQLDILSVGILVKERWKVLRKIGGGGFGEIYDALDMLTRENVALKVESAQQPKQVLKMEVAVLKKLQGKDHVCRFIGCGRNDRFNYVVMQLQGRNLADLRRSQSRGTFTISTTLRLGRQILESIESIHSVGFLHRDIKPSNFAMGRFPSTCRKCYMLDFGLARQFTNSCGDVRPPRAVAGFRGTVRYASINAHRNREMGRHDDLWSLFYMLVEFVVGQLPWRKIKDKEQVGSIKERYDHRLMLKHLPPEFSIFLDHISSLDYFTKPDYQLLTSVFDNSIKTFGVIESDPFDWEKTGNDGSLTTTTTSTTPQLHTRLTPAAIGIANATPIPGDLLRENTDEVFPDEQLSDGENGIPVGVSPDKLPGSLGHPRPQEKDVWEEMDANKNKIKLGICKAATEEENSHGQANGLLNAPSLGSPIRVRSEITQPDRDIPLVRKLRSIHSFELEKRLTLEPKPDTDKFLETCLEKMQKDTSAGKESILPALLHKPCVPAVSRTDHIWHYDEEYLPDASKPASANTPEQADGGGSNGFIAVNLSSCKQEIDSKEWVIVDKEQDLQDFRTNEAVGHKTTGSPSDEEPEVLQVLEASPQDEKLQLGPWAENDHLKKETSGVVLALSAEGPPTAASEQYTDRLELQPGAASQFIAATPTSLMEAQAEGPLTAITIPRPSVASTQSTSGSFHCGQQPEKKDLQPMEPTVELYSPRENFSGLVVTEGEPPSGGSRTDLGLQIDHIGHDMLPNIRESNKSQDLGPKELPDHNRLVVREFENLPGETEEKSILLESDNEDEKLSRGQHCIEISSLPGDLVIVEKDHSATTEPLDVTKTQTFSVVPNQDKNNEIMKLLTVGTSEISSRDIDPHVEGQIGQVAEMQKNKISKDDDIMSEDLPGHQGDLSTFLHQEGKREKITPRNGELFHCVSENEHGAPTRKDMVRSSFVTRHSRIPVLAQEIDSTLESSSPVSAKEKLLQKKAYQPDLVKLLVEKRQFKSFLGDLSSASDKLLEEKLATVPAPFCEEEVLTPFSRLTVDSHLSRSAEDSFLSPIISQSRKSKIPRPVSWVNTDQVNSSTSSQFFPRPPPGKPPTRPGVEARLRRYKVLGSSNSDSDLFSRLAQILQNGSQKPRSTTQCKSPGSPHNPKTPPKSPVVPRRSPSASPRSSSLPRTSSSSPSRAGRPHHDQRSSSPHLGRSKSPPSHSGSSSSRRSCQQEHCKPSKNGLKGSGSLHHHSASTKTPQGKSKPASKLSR
Chain of Serine/threonine-protein kinase PAK 6 (Homo sapiens) (Q9NQU5 whole entry, looked up, the tested form may be a part): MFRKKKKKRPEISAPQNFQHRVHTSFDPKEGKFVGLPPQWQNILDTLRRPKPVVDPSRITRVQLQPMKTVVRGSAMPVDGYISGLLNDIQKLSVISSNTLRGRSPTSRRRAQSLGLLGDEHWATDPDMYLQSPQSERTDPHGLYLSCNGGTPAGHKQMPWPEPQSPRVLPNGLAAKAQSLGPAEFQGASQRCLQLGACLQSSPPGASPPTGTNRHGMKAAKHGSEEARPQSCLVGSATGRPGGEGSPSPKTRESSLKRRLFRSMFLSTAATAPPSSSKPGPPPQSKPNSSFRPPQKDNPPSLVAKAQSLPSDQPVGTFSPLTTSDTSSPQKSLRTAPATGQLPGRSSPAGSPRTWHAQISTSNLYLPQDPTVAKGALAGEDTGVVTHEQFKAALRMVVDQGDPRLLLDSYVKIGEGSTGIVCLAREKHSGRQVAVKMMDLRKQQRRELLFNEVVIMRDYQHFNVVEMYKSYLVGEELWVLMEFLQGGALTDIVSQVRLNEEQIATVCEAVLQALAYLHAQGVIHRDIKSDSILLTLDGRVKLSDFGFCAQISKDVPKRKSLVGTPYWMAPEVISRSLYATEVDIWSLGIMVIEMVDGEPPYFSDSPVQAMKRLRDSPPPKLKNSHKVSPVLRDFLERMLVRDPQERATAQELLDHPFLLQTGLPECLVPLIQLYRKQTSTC
Chain of Serine/threonine-protein kinase Nek7 (Homo sapiens) (Q8TDX7 whole entry, looked up): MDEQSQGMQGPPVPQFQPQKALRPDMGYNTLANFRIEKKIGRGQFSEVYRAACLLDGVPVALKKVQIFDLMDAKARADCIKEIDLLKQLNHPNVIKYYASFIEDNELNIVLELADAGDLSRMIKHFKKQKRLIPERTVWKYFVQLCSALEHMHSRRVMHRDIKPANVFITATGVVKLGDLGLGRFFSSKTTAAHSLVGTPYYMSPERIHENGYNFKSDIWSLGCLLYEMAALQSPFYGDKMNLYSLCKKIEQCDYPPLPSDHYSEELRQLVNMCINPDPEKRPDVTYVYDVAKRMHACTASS
Chain of Angiopoietin-1 receptor (Homo sapiens), Q02763 [Q939H,Q940H,R849W] (Q02763 whole entry R849W/Q939H/Q940H, the tested form may be a part): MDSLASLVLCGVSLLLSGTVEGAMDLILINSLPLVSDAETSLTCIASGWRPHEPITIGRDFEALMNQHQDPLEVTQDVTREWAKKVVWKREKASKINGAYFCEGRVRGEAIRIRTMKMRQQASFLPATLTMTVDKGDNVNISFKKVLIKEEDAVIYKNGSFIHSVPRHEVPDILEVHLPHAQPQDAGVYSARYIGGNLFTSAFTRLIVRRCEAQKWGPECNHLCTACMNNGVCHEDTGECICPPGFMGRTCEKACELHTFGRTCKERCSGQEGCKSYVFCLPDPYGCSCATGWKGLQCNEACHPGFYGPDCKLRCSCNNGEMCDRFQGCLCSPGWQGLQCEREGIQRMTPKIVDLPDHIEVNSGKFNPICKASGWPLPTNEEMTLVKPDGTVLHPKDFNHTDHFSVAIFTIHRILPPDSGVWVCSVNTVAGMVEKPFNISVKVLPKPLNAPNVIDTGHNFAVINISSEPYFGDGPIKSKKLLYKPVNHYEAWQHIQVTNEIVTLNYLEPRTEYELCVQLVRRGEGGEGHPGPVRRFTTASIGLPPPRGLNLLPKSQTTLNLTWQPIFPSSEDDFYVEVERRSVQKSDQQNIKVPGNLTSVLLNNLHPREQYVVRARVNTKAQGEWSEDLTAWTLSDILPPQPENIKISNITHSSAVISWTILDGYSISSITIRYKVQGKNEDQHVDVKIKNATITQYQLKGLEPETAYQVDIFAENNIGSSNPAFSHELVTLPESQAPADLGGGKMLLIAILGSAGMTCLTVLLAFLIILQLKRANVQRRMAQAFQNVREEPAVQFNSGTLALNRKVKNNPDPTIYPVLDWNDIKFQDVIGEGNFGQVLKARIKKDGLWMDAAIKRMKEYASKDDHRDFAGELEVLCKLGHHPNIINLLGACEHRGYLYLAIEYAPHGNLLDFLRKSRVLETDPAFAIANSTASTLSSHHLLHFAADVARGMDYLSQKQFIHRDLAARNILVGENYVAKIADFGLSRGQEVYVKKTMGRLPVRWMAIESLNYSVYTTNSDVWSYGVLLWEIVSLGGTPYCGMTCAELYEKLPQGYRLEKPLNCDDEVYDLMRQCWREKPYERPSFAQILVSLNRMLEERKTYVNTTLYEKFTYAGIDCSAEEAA
Chain of 5'-AMP-activated protein kinase catalytic subunit alpha-2 (Homo sapiens) (P54646 whole entry, looked up, the tested form may be a part): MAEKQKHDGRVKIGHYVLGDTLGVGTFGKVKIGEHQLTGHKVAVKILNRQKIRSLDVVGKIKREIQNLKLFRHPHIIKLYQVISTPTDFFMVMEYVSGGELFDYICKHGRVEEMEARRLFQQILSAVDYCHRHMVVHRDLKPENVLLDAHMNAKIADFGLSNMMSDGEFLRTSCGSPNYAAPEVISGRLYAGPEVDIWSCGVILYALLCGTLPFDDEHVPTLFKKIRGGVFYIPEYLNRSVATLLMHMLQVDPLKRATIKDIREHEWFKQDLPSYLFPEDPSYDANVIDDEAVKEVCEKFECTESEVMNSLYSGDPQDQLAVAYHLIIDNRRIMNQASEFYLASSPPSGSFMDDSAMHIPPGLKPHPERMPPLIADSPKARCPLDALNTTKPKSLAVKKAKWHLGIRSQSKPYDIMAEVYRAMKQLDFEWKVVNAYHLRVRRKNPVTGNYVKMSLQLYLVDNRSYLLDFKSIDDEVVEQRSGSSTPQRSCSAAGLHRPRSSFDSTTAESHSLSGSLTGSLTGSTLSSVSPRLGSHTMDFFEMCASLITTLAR

As to `CN1C[C@H](Nc2nc3cc[nH]c3c(=O)n2C)C[C@H](c2ccc3c(c2)OCCO3)C1`, the inhibition result (in [1]; in series [2]; in [3]; in series [4]; in series [6]; in the series listed under Homo sapiens [7]) was “inactive” throughout. Besides, the inhibition entry in [9], in series [10], in series [11], in series [12], in [13] and in [14] was “inactive” each time. The inhibition result (in series [15]; in series [16]; in the series listed under Homo sapiens [18]; in the series listed under Mus musculus; in series [19]; in series [20]) was “inactive” in each case. For the same compound, the inhibition entry in series [22] and in [23] was “inactive” throughout. In addition, the ΔTm in [5] is 2.1 °C; in [8], -0.3 °C. The compound further gave an AUC(0-inf) in series [17] of 2.49 µg·h/mL. For the same compound, the Tmax in series [21] is 40.2 min.

As a reminder, the ΔTm is the change in melting temperature against a reference sample. For orientation: AUC(0-inf) means the area under the concentration-time curve extrapolated to infinity. A lower AUC(0-inf) goes with less exposure. Broadly, the Tmax is the time at which the peak concentration occurs.
